The source made the active and inactive calls. The calls are words filed in the database; no cut-off is given here.
Experiments:
[1] = molecular target: T1, Putative uncharacterized protein pk7 (Plasmodium falciparum, UniProt O96214); assay: (§1) Inhibition of Plasmodium falciparum PK7
T1 sequence (O96214 whole entry): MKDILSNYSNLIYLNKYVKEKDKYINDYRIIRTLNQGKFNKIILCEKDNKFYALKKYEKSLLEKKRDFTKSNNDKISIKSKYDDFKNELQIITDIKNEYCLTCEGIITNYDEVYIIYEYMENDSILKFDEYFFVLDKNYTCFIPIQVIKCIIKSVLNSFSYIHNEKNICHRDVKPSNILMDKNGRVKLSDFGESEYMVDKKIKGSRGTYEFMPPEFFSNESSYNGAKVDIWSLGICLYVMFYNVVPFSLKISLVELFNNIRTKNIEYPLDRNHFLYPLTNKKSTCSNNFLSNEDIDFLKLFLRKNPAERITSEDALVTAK

KB = assay: Cytotoxicity against human KB cells; assay type: cell-based
Plasmodium falciparum [2] = assay: Antimalarial activity against multidrug-resistant Plasmodium falciparum K1 by [3H]hypoxanthine uptake; assay type: functional, organism-based
Method in brief: (§2)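 P. falciparum blood-stage growth measured by ³H-hypoxanthine incorporation, with chloroquine as the reference standard. Strains: 3D7, a drug-sensitive laboratory clone of the NF54 isolate, and K1 (Thailand), which is resistant to chloroquine, pyrimethamine and cycloguanil. Values are IC50 in μM.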

Plasmodium falciparum [3] = assay: Antimalarial activity against chloroquine-sensitive Plasmodium falciparum 3D7 by [3H]hypoxanthine uptake; assay type: functional, organism-based; method in brief: as §2
[4] = Selectivity index, ratio of IC50 for human KB cells to IC50 for Plasmodium falciparum 3D7; assay type: toxicity, cell-based; settings: read-out: Ratio IC50
Method in brief: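 Ratio of the human KB cell cytotoxicity IC50 to the P. falciparum 3D7 IC50. 3D7 is a drug-sensitive laboratory clone of the NF54 isolate. Parasite IC50 (μM) came from a 3H-hypoxanthine incorporation assay run with chloroquine as the standard.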

[5] = molecular target: T2, Putative uncharacterized protein pk7 (Plasmodium falciparum) (UniProt O96214); assay: as §1
T2 sequence (whole entry): T1 sequence (O96214 whole entry)

Row | Structure (SMILES) | IC50 [1] [µM] | further results
1 | C[C@H](CO)Nc1ccc2ncc(-c3ccc(C#N)cc3)n2n1 | 1 | –
2 | CC(C)[C@H](N)c1cccc(N2CCOCC2)c1 | 43 | –
3 | C[C@H](N)c1cccc(N2CCOCC2)c1 | 25 | –
4 | N#Cc1ccc(-c2cnc3ccc(NCC4CC4)nn23)cc1 | 0.58 | IC50 (KB): 21.2 µM; IC50 (Plasmodium falciparum [2]): 12.7 µM; IC50 (Plasmodium falciparum [3]): 7.15 µM; selectivity ratio [4]: 2.96
5 | COCCNc1ccc2ncc(-c3ccc(C#N)cc3)n2n1 | 1.4 | –
6 | N#Cc1ccc(-c2cnc3ccc(NCc4cccnc4)nn23)cc1 | 0.81 | –
7 | N#Cc1ccc(-c2cnc3ccc(NCCO)nn23)cc1 | 1 | –
8 | CN(Cc1cccnc1)c1ccc2ncc(-c3ccc(C#N)cc3)n2n1 | 1.26 | –
9 | CC(C)[C@@H](CO)Nc1ccc2ncc(-c3ccc(CC#N)cc3)n2n1 | 25 | –
10 | CC(C)[C@@H](CO)Nc1ccc2ncc(-c3ccc(CO)cc3)n2n1 | 7.4 | –
11 | N#Cc1ccc(-c2cnc3ccc(NCc4ccc(N5CCOCC5)cc4)nn23)cc1 | 8 | –
12 | N#Cc1ccc(-c2cnc3ccc(N[C@H]4CCC[C@H](O)C4)nn23)cc1 (racemic) | 0.26 | –
13 | CN(Cc1ccc(F)cc1)c1ccc2ncc(-c3ccc(C#N)cc3)n2n1 | 1.07 | –
14 | CC(C)[C@@H](CO)Nc1ccc2ncc(-c3ccc(CN)cc3)n2n1 | 104 | –
15 | C[C@@H](N)c1cccc(N2CCOCC2)c1 | 4.8 | –
16 | CN(Cc1ccc(F)cc1)c1ccc2ncc(-c3ccc(N)cc3)n2n1 | 42 | –
17 | CC(C)[C@@H](CO)Nc1ccc2ncc(-c3ccc(C(N)=O)cc3)n2n1 | 0.77 | IC50 (KB): 13 µM; IC50 (Plasmodium falciparum [2]): 3.89 µM; IC50 (Plasmodium falciparum [3]): 2.46 µM; selectivity ratio [4]: 5.27
18 | CC(C)[C@@H](CO)Nc1ccc2ncc(-c3ccc(N)cc3)n2n1 | 34 | –

Row | Structure (SMILES) | IC50 [1] [µM] | further results
19 | COc1ccc(-c2cnc3ccc(NCc4cccnc4)nn23)cc1 | 11.6 | –
20 | COC[C@H](C)Nc1ccc2ncc(-c3ccc(C#N)cc3)n2n1 | 0.82 | IC50 (KB): 25.8 µM; IC50 (Plasmodium falciparum [2]): 10.5 µM; IC50 (Plasmodium falciparum [3]): 6.06 µM; selectivity ratio [4]: 4.25
21 | N#Cc1ccc(-c2cnc3ccc(NCC4CCCO4)nn23)cc1 (stereo not given) | 0.75 | –
22 | CN(Cc1ccc(F)cc1)c1ccc2ncc(-c3ccc(CN4CCC(O)CC4)cc3)n2n1 | 103 | –
23 | CN(Cc1ccc(F)cc1)c1ccc2ncc(-c3ccc(CO)cc3)n2n1 | 21 | –
24 | N#Cc1ccc(-c2cnc3ccc(NC4CCCCC4)nn23)cc1 | 0.34 | –
25 | CC(C)[C@@H](CO)Nc1ccc2ncc(-c3ccc(C#N)cc3)n2n1 | 0.28 | IC50 (KB): 52.2 µM; IC50 (Plasmodium falciparum [2]): 6.86 µM; IC50 (Plasmodium falciparum [3]): 2.6 µM; selectivity ratio [4]: 20.1
26 | N#Cc1ccc(-c2cnc3ccc(N[C@H]4CC[C@H](O)CC4)nn23)cc1 | 0.13 | IC50 (KB): 24 µM; IC50 (Plasmodium falciparum [2]): 2.65 µM; IC50 (Plasmodium falciparum [3]): 1.03 µM; selectivity ratio [4]: 23.3
27 | CN(Cc1ccc(F)cc1)c1ccc2ncc(-c3ccc(C(N)=O)cc3)n2n1 | 1.1 | –
28 | CC(C)[C@@H](CO)Nc1ccc2ncc(-c3ccc(CC(=O)O)cc3)n2n1 | 111 | –
29 | CC(C)[C@@H](N)c1cccc(N2CCOCC2)c1 | – | Activity [5]: inactive
30 | C[C@@H](CO)Nc1ccc2ncc(-c3ccc(C#N)cc3)n2n1 | 0.44 | IC50 (KB): 21.2 µM; IC50 (Plasmodium falciparum [2]): 9.93 µM; IC50 (Plasmodium falciparum [3]): 5.26 µM; selectivity ratio [4]: 4.03
31 | CCN(CC)CCCC(C)Nc1ccnc2cc(Cl)ccc12 (stereo not given) [CHLOROQUINE] | – | IC50 (KB): 97.5 µM
32 | N#Cc1ccc(-c2cnc3ccc(NC4CCCNC4)nn23)cc1 (racemic) | 2.1 | –
33 | c1cncc(CNc2ccc3ncc(-c4ccncc4)n3n2)c1 | 7.9 | –
34 | CN(Cc1ccc(F)cc1)c1ccc2ncc(-c3ccc(Cn4ccnc4)cc3)n2n1 | 56 | –
35 | CN(Cc1ccc(F)cc1)c1ccc2ncc(-c3ccc(CNCO)cc3)n2n1 | 34 | –
36 | N#Cc1ccc(-c2cnc3ccc(N[C@H]4CCCC[C@@H]4O)nn23)cc1 (racemic) | 0.22 | –

— ChEMBL document CHEMBL1141703, “Synthesis and in vitro evaluation of imidazopyridazines as novel inhibitors of the malarial kinase PfPK7” (Bioorg Med Chem Lett, 2008)
